Active and inactive are the calls of the source. The calls are words filed in the database; no cut-off is given here.
How the values were obtained:
[1] = molecular target: T1, 5-hydroxytryptamine receptor 1A (Homo sapiens, UniProt P08908); assay: Agonist activity at human 5HT1A receptor expressed in human HeLa cells assessed as inhibition of forskolin-stimulated cAMP production […] measured after 2 hrs by RIA; type: functional, cell-based
T1 sequence (P08908 whole entry): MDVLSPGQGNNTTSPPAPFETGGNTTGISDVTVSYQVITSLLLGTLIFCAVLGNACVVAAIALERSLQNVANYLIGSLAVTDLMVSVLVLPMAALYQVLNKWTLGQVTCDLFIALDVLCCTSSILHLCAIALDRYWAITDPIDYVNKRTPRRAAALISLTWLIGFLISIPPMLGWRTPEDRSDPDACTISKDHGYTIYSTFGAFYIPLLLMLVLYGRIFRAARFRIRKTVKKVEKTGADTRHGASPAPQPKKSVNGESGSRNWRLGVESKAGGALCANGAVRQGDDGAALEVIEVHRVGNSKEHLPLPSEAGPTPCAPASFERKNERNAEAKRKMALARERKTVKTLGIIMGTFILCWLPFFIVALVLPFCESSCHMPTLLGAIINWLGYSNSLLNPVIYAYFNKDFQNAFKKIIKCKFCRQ
How it was run: (§1)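 HeLa cells stably expressing the h5-HT1AR, grown in DMEM with 2 mM glutamine, 1 mM pyruvate and 10% heat-inactivated FCS, and used after 2–3 days at about 7.5 × 10^4 cells/well. After a PBS wash, cells were incubated 10 min in PBS with 0.5 mM isobutylmethylxanthine and 10 μM forskolin, with or without compound. The reaction was stopped with ice-cold ethanol, extracted 2 h and lyophilized; cAMP was measured by RIA.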

[2] = molecular target: T2, 5-hydroxytryptamine receptor 1A (Homo sapiens) (UniProt P08908); assay: Agonist activity at human 5HT1A receptor expressed in human HeLa cells assessed as inhibition of forskolin-stimulated cAMP production pretreated 20 mins before forskolin challenge measured after 2 hrs by RIA relative to control; type: functional, cell-based
T2 sequence (whole entry): T1 sequence (P08908 whole entry)

[3] = molecular target: 5-hydroxytryptamine receptor 2A (Rattus norvegicus, UniProt P14842); assay: Displacement of [3H]ketanserin from 5HT2A receptor in Sprague-Dawley albinus rat frontal cortex membranes after 15 mins; type: cell membranes, Membrane
Chain of 5-hydroxytryptamine receptor 2A (P14842 whole entry): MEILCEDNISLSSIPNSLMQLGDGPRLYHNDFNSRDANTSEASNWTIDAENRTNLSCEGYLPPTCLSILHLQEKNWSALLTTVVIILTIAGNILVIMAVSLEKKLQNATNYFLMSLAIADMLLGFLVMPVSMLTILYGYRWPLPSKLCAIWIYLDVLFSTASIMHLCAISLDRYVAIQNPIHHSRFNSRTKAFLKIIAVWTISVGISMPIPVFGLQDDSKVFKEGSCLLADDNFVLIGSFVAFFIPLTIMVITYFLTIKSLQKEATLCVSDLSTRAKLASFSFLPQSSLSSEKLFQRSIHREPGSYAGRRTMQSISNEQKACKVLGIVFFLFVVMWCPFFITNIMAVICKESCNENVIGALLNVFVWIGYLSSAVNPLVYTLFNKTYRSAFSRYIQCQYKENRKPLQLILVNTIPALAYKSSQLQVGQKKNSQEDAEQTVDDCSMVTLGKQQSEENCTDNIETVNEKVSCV
How it was run: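 Rat frontal cortex membranes (male Sprague–Dawley, 180–200 g). Nonspecific binding was set with 1 μM cinanserin.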

[4] = molecular target: T3, 5-hydroxytryptamine receptor 1A (Rattus norvegicus, UniProt P19327); assay: Displacement of [3H]-8-OH-DPAT from 5-HT1A receptor in Sprague-Dawley albinus rat cerebral cortex membranes after 15 mins; type: cell membranes, Membrane
T3 sequence (P19327 whole entry): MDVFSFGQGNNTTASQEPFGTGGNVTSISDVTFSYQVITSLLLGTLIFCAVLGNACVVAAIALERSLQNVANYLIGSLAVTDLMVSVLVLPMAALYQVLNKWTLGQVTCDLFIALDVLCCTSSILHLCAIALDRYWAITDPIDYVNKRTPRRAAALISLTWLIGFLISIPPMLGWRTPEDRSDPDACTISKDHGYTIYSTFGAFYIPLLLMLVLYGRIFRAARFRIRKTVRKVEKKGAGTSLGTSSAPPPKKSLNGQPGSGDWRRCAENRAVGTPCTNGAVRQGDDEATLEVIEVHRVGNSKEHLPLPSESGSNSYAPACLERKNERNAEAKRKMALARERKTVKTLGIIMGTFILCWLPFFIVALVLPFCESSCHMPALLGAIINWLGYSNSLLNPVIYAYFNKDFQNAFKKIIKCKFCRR

[5] = molecular target: T2, 5-hydroxytryptamine receptor 1A (Homo sapiens); assay: Partial agonist activity at human 5HT1A receptor expressed in human HeLa cells assessed as inhibition of forskolin-stimulated cAMP production pretreated 20 mins before forskolin challenge measured after 2 hrs by RIA; type: functional, cell-based; how it was run: as §1
[6] = molecular target: T4, 5-hydroxytryptamine receptor 3A (Rattus norvegicus, UniProt P35563); assay: Displacement of [3H]-LY278584 from 5HT3 receptor in Sprague-Dawley albinus rat cerebral cortex membranes after 30 mins; type: cell membranes, Membrane
T4 sequence (P35563 whole entry): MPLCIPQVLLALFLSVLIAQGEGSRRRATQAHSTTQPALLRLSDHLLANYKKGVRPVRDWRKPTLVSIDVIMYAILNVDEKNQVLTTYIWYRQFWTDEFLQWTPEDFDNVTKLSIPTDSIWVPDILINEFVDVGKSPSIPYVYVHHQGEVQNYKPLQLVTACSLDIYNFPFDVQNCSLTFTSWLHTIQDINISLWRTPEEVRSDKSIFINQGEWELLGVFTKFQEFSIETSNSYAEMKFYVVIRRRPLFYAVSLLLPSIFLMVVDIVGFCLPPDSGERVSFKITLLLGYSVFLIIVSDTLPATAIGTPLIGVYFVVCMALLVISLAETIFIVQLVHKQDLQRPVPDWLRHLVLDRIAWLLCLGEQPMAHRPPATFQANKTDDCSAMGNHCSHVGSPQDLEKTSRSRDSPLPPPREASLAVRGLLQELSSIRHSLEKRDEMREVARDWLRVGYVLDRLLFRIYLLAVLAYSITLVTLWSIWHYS

D(2) dopamine receptor = D(2) dopamine receptor (Rattus norvegicus, UniProt P61169); assay: Displacement of [3H]spiperone from dopamine D2 receptor in Sprague-Dawley albinus rat striatal membranes after 15 mins; type: cell membranes, Membrane
Chain of D(2) dopamine receptor (P61169 whole entry): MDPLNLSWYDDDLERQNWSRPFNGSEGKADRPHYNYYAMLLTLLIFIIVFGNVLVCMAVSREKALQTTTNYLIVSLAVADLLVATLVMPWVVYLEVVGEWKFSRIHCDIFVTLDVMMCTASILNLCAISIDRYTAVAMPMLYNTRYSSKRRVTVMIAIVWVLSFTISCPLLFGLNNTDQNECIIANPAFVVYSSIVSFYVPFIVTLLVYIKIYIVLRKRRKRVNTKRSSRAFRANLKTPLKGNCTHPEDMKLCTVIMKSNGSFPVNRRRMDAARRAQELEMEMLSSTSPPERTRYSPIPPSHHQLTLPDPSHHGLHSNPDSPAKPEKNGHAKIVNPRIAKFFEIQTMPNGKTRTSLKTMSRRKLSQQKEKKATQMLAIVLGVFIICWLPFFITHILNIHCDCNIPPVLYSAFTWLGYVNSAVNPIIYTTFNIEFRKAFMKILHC

[7] = molecular target: T5, Adrenergic receptor alpha-1 (Rattus norvegicus, UniProt P15823+P23944+P43140); assay: Displacement of [3H]prazosin from alpha1 adrenoceptor in Sprague-Dawley albinus rat cerebral cortex membranes after 30 mins; type: cell membranes, Membrane
T5 sequence (P15823 whole entry): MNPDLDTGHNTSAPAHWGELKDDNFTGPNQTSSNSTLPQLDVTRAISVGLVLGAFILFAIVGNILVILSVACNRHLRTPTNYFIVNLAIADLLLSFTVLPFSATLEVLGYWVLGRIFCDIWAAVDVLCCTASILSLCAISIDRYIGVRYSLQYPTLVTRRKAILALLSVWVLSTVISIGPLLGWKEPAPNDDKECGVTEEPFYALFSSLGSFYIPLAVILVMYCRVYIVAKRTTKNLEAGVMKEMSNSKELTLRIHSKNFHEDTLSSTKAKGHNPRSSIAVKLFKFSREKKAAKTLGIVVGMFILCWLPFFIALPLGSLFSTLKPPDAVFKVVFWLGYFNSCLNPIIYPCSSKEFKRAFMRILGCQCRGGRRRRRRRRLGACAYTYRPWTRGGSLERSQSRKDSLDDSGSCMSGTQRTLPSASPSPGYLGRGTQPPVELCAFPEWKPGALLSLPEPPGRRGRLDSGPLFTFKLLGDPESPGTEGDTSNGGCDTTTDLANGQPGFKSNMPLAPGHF
T5 sequence (P23944 whole entry): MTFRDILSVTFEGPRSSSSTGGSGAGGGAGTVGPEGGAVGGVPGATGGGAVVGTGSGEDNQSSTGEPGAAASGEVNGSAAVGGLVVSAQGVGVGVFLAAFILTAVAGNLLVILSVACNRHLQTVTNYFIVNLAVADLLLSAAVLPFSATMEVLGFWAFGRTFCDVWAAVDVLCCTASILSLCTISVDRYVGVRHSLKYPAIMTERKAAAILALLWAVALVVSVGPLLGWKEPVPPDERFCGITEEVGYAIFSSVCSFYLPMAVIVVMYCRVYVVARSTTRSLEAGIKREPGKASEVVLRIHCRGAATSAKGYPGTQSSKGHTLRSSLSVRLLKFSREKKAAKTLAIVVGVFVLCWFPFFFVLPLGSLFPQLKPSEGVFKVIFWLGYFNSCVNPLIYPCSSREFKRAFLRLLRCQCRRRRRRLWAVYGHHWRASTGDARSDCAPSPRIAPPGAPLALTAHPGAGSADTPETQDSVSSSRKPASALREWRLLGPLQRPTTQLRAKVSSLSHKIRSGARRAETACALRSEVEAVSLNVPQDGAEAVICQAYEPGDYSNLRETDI
T5 sequence (P43140 whole entry): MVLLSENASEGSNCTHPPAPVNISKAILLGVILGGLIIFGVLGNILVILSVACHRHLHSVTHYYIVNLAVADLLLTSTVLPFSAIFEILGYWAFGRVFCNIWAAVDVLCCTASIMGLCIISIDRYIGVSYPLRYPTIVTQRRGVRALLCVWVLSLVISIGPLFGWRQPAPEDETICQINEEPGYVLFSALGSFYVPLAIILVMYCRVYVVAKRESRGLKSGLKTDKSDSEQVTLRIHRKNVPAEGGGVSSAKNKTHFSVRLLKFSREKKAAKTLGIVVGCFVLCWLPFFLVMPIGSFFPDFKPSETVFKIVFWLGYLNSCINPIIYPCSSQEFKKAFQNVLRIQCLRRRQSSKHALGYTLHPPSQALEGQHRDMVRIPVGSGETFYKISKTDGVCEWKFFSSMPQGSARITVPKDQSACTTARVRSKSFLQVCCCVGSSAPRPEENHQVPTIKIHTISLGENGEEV
How it was run: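 Rat cerebral cortex membranes (about 250 μg protein; male Sprague–Dawley, 180–200 g) in 50 mM Tris-HCl with 10 mM MgCl2, pH 7.4. Incubation was 30 min at 25 °C with 0.2 nM [3H]prazosin and six competitor concentrations. Nonspecific binding was set with 10 μM phentolamine.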

[8] = molecular target: 5-hydroxytryptamine receptor 4 (Rattus norvegicus, UniProt Q62758); assay: Displacement of [3H]GR113808 from 5HT4 receptor in Sprague-Dawley albinus rat striatal membranes after 30 mins by scintillation counting; type: cell membranes, Membrane
Chain of 5-hydroxytryptamine receptor 4 (Q62758 whole entry): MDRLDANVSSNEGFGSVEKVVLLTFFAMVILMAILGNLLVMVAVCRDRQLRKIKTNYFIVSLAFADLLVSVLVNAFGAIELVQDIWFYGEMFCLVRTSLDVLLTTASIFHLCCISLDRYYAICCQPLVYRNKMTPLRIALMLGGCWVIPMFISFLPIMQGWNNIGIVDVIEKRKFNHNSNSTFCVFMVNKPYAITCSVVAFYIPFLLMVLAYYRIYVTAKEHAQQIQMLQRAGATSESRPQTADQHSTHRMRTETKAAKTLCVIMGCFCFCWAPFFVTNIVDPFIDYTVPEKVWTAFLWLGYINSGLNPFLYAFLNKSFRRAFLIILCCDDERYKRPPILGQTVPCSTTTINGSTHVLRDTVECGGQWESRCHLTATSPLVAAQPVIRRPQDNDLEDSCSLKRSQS

[9] = molecular target: 5-hydroxytryptamine receptor 7 (Rattus norvegicus, UniProt P32305); assay: Displacement of [3H]-5-CT from 5HT7 receptor in Sprague-Dawley albinus rat hyphalamic membranes after 120 mins; type: cell membranes, Membrane
Chain of 5-hydroxytryptamine receptor 7 (P32305 whole entry): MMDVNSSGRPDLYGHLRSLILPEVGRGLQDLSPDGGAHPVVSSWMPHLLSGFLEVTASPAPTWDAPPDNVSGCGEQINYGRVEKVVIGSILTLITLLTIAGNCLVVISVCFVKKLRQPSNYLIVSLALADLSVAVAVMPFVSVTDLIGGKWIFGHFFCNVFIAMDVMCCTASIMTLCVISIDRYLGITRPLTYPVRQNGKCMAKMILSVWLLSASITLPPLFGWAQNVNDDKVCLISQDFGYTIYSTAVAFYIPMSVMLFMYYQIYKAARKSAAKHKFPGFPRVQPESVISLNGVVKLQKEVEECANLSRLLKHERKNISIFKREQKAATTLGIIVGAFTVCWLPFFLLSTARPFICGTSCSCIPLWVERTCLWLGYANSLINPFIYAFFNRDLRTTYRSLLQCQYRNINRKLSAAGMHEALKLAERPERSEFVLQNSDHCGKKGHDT

## O=C1C2CCCN2C(=O)N1CCCCCCNCC1CCc2ccccc2O1 (stereo unspecified)
[1]
  EC50: 0.0218 µM
[2]
  Emax: 91.2%
[3]
  Ki: > 1 µM
[4]
  Ki: 0.0059 µM

## O=C1C2CSCN2C(=O)N1CCCCNCC1CCc2ccccc2O1 (stereo unspecified)
[2]
  Emax: 89.3%
[3]
  Ki: > 1 µM
[4]
  Ki: 0.013 µM

## O=C1CSC(=O)N1CCCCNCC1CCc2ccccc2O1 (stereo unspecified)
[2]
  Emax: 89.6%
[3]
  Ki: > 1 µM
[4]
  Ki: 0.0151 µM

## O=C1C2CCCN2C(=O)N1CCCCNCc1cccc2ccccc12 (stereo unspecified)
[4]
  Ki: > 1 µM

## O=C1C2CCCN2C(=O)N1Cc1cccc(CNCC2CCc3ccccc3O2)c1 (stereo unspecified)
[3]
  Ki: > 1 µM

## O=C1C2CCCN2C(=O)N1CCCCCCCCNCC1CCc2ccccc2O1 (stereo unspecified)
[4]
  Ki: 0.0876 µM

## O=C1C2CCCN2C(=O)N1CCCCNCc1ccco1 (stereo unspecified)
[4]
  Ki: > 1 µM

## O=C1C2CCCN2C(=O)N1CCCCNCc1ccc2ccccc2n1 (stereo unspecified)
[5]
  Activity: Active
[2]
  Emax: 75.8%
[3]
  Ki: > 1 µM
[4]
  Ki: 0.0083 µM

## Cl.O=C1C2CCCN2C(=O)N1CCCCNCCc1ccc2ccccc2c1 (stereo unspecified)
[6]
  Ki: > 1 µM
D(2) dopamine receptor
  Ki: > 1 µM
[7]
  Ki: 0.099 µM

## O=C1C2CCCN2C(=O)N1CCCCNCc1ccc2ccccc2c1 (stereo unspecified)
[3]
  Ki: > 1 µM
[4]
  Ki: 0.049 µM

## O=C1C2CCCN2C(=O)N1CC#CCNCC1CCc2ccccc2O1 (stereo unspecified)
[4]
  Ki: > 1 µM

## O=C1C2CCCN2C(=O)N1CCCNCC1CCc2ccccc2O1 (stereo unspecified)
[1]
  EC50: 0.0233 µM
[2]
  Emax: 94.3%
[3]
  Ki: > 1 µM
[4]
  Ki: 0.0082 µM

## O=C1C2CCCN2C(=O)N1CCCCNCc1ccccc1 (stereo unspecified)
[4]
  Ki: > 1 µM

## O=C1C2CCCN2C(=O)N1Cc1ccc(CNCC2CCc3ccccc3O2)cc1 (stereo unspecified)
[3]
  Ki: > 1 µM
[4]
  Ki: 0.028 µM

## O=C1CSC(=O)N1CCCCCCNCC1CCc2ccccc2O1 (stereo unspecified)
[1]
  EC50: 0.0199 µM
[2]
  Emax: 87%
[3]
  Ki: > 1 µM

## O=C1C2CCCN2C(=O)N1CCCCCNCC1CCc2ccccc2O1 (stereo unspecified)
[1]
  EC50: 0.157 µM
[2]
  Emax: 92.5%
[3]
  Ki: > 1 µM
[4]
  Ki: 0.0129 µM

## O=C1CSC(=O)N1CCCCCNCC1CCc2ccccc2O1 (stereo unspecified)
[1]
  EC50: 0.0342 µM
[2]
  Emax: 94.8%
[3]
  Ki: > 1 µM

## O=C1C2CCCN2C(=O)N1CCCCNCc1cccs1 (stereo unspecified)
[4]
  Ki: > 1 µM

## O=C1C2CCCN2C(=O)N1CCCCNCCc1cccs1 (stereo unspecified)
[4]
  Ki: > 1 µM

## Cl.O=C1C2CCCN2C(=O)N1CCCCNCCc1cccc2ccccc12 (stereo unspecified)
[6]
  Ki: > 1 µM
[8]
  Ki: > 1 µM
[9]
  Ki: > 1 µM
D(2) dopamine receptor
  Ki: > 1 µM
[3]
  Ki: > 1 µM
[7]
  Ki: > 1 µM

## O=C1C2CCCN2C(=O)N1C/C=C\CNCC1CCc2ccccc2O1 (stereo unspecified)
[4]
  Ki: 0.114 µM

## O=C1C2CCCN2C(=O)N1C/C=C/CNCC1CCc2ccccc2O1 (stereo unspecified)
[3]
  Ki: > 1 µM
[4]
  Ki: 0.027 µM

## O=C1CSC(=O)N1CCCCCCCCNCC1CCc2ccccc2O1 (stereo unspecified)
[1]
  EC50: 0.0259 µM
[2]
  Emax: 88.6%
[3]
  Ki: > 1 µM

## O=C1C2CCCN2C(=O)N1CCCCNCCc1ccccc1 (stereo unspecified)
[4]
  Ki: > 1 µM

## Cl.O=C1C2CCCCN2C(=O)CN1CCCCNCC1CCc2ccccc2O1 (stereo unspecified)
[6]
  Ki: > 1 µM
[8]
  Ki: > 1 µM
[9]
  Ki: > 1 µM
D(2) dopamine receptor
  Ki: > 1 µM
[3]
  Ki: > 1 µM
[4]
  Ki: 0.034 µM
[7]
  Ki: 0.067 µM

## O=C1C2CCCN2C(=O)N1CCCCNCCc1ccccn1 (stereo unspecified)
[4]
  Ki: > 1 µM

## O=C1C2CCCN2C(=O)N1CCCCNCc1ccccn1 (stereo unspecified)
[4]
  Ki: > 1 µM

## O=C1C2CCCN2C(=O)N1CCCCNCCc1ccco1 (stereo unspecified)
[4]
  Ki: > 1 µM

Reference: ChEMBL document CHEMBL1926607 (J Med Chem, 2011)
